Assay results reported in ChEMBL document CHEMBL5528081 (J Med Chem, 2024).

Key:
[1] = Inhibition of Nef protein-dependent MHC-1 HLA-A2 down modulation in human CD4 positive T cells transduced with replication defective HIV containing GFP reporter (delta GPE) assessed as restoration of MHC-1 measured after 24 hrs by HLA-A2 staining based flow cytometry; format: cell-based, Human immunodeficiency virus, CD4+ T cell
[2] = Inhibition of V-ATPase-dependent lysosomal acidification in human CD4 positive T cells transduced with replication defective HIV containing GFP reporter (delta GPE) assessed as fluorescence of pH-sensitive Lysotracker dye incubated for 24 hrs by flow cytometry; format: cell-based; conditions: CD4+ T cell
Summary of the method: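 CD8-depleted PHA/IL-2-activated primary CD4+ T cells spinoculated with VSV-G-pseudotyped HIV ΔGPE, 48 h later plated 1×10^5/well and treated 24 h with serial dilutions (top 1000 nM, final IL-2 50 U/mL).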

[3] = Cytotoxicity against human CD4 positive T cells transduced with replication defective HIV containing GFP reporter (delta GPE) assessed as cell viability by measuring vital dye uptake incubated for 72 hrs by flow cytometric assay; format: toxicity, cell-based; conditions: for CC50 at 72 h: read-out: TC50
Summary of the method: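 Primary human PBMCs, CD8-depleted, PHA-L (10 ug/mL) then IL-2 activated; donor-matched mock-transduced cells plated 1×10^5/well in R10 with IL-2 (final 50 U/mL), compounds serially diluted from DMSO stocks (top 1000 nM), 72 h.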

[4] = (§1) Neutralization ratio, ratio of IC50 for Inhibition of V-ATPase-dependent lysosomal acidification in human CD4 positive T cells transduced with replication defective HIV containing GFP reporter (delta GPE) to IC50 for Inhibition of Nef protein-dependent MHC-1 HLA-A2 down modulation in human CD4 positive T cells transduced with replication defective HIV containing GFP reporter (delta GPE)
[5] = as §1, with “Therapeutic” for “Neutralization”, “Cytotoxicity against” for “Inhibition of V-ATPase-dependent lysosomal acidification in”; format: toxicity, cell-based; conditions: read-out: Ratio IC50
Summary of the method: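 Primary human CD4+ T cells (PBMC, CD8-depleted, PHA then IL-2 activated) spinoculated with VSV-G-pseudotyped ΔGPE reporter; 48 h later treated with serial dilutions in R10 + 50 U/mL IL-2, top 1000 nM.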

[6] = tested on: CD4+ T cell; conditions: Human immunodeficiency virus, dose 0.05-10 nM
[7] = Human immunodeficiency virus 1, CD4+ T cell, 24 h

Row | SMILES | IC50 [1, 7] [nM] | Ratio IC50 [4] | selectivity ratio [5] | other results
1 | CO/C1=C\C(C)=C\[C@@H](C)C(=O)[C@@H](C)C/C(C)=C/C=C/[C@H](OC)[C@@H]([C@@H](C)[C@@H](O)[C@H](C)[C@@]2(O)CC(=O)[C@H](C)[C@@H](C(C)C)O2)OC1=O |  |  |  | IC50 ([1]; cd4+ t cell): > 1000 nM
2 | CO[C@H]1/C=C/O[C@@]2(C)Oc3c(C)c(O)c4c(O)c(c(/C=N/N5CCN(C)CC5)c(O)c4c3C2=O)NC(=O)/C(C)=C\C=C\[C@H](C)[C@H](O)[C@@H](C)[C@@H](O)[C@@H](C)[C@H](OC(C)=O)[C@@H]1C [RIFAMPIN] | > 1000 |  |  | IC50 [2]: > 1000 nM; IC50 at 72 h [3]: > 1000 nM
3 | CO/C1=C\C(C)=C\[C@@H](C)C(=O)[C@@H](C)C/C(C)=C/C=C/[C@H](OC)[C@@H]([C@@H](C)[C@@H](O)[C@H](C)[C@@]2(O)C[C@@H](O)[C@H](C)[C@@H](C(C)C)O2)OC1=O |  |  |  | IC50 ([1]; cd4+ t cell): > 1000 nM
4 | CO/C1=C\C(C)=C\[C@@H](C)[C@@H](O)[C@@H](C)C/C(C)=C/C=C/[C@H](OC)[C@@H]([C@@H](C)[C@@H](O)[C@H](C)[C@@]2(O)C[C@@H](OC(=O)c3ccccc3)[C@H](C)[C@@H](C(C)C)O2)OC1=O |  |  |  | IC50 [2]: 128 nM
5 | C/C=C/[C@H]1O[C@@](O)([C@@H](C)[C@H](O)[C@H](C)[C@H]2OC(=O)/C(OC)=C/C(C)=C/[C@@H](C)[C@@H](O)[C@@H](CC)[C@@H](OC(C)=O)[C@H](C)C/C(C)=C/C=C/[C@@H]2OC)C[C@@H](O[C@H]2C[C@@H](OC(C)=O)[C@H](OC(C)=O)[C@@H](C)O2)[C@@H]1C | 2.8 | 3.6 | 1.8 | 
6 | CC[C@H]1OC(=O)C(C)C(O)[C@@H](C)C[C@@H](C)C(=O)/C=C/[C@H]1C (some centres undefined) | 350 |  |  | IC50 [2]: 1720 nM; IC50 at 72 h [3]: 140 nM
7 | C/C=C/[C@H]1O[C@@](O)([C@@H](C)[C@H](O)[C@H](C)[C@H]2OC(=O)/C(OC)=C/C(C)=C/[C@@H](C)[C@@H](O)[C@@H](CC)[C@@H](O)[C@H](C)C/C(C)=C/C=C/[C@@H]2OC)C[C@@H](O[C@H]2C[C@@H](OC(C)=O)[C@H](OC(N)=O)[C@@H](C)O2)[C@@H]1C |  |  | 8.5 | 
8 | C/C=C/[C@H]1O[C@@H]([C@@H](C)[C@H](O)[C@H](C)[C@H]2OC(=O)/C(OC)=C/C(C)=C/[C@@H](C)[C@@H](O)[C@@H](CC)[C@@H](O)[C@H](C)C/C(C)=C/C=C/[C@@H]2OC)C[C@@H](O)[C@@H]1C | 4.5 |  |  | 
9 | C/C=C/[C@H]1O[C@@](O)([C@@H](C)[C@H](O)[C@H](C)[C@H]2OC(=O)/C(OC)=C/C(C)=C/[C@@H](C)[C@@H](O)[C@@H](CC)[C@@H](OC(C)=O)[C@H](C)C/C(C)=C/C=C/[C@@H]2OC)C[C@@H](O[C@H]2C[C@@H](OC(C)=O)[C@H](OC(N)=O)[C@@H](C)O2)[C@@H]1C |  |  |  | inhibition [6]: Dose-Dependent Effect
10 | C/C=C/[C@H]1O[C@@](O)([C@@H](C)[C@H](O)[C@H](C)[C@H]2OC(=O)/C(OC)=C/C(C)=C/[C@@H](C)[C@@H](O)[C@@H](CC)[C@@H](O)[C@H](C)C/C(C)=C/C=C/[C@@H]2OC)C[C@@H](O[C@H]2C[C@@H](O)[C@H](OC(N)=O)[C@@H](C)O2)[C@@H]1C |  |  |  | inhibition [6]: Dose-Dependent Effect
11 | C=C/C=C/C(=O)O[C@@H]1C[C@](O)([C@@H](C)[C@H](O)[C@H](C)[C@H]2OC(=O)/C(OC)=C/C(C)=C/[C@@H](C)[C@@H](O)[C@@H](C)C/C(C)=C/C=C/[C@@H]2OC)O[C@H](C(C)C)[C@H]1C | 17 | 1.5 | 1.4 | 
12 | C/C=C/[C@H]1O[C@@](O)([C@@H](C)[C@H](O)[C@H](C)[C@H]2OC(=O)/C(OC)=C/C(C)=C/[C@@H](C)[C@@H](O)[C@@H](CC)[C@@H](O)[C@H](C)C/C(C)=C/C=C/[C@@H]2OC)C[C@@H](OC(C)=O)[C@@H]1C | 1.2 | 5.6 | 5.8 | 
13 | CO/C1=C\C(C)=C\[C@@H](C)[C@@H](O)[C@@H](C)C/C(C)=C/C=C/[C@H](OC)[C@@H]([C@@H](C)[C@@H](O)[C@H](C)[C@H]2C[C@@H](OC)[C@H](C)[C@@H](C(C)C)O2)OC1=O | 20 | 2.7 | 1.4 | 
14 | CCCCC(=O)O[C@@H]1C[C@](O)([C@@H](C)[C@H](O)[C@H](C)[C@H]2OC(=O)/C(OC)=C/C(C)=C/[C@@H](C)[C@@H](O)[C@@H](C)C/C(C)=C/C=C/[C@@H]2OC)O[C@H](C(C)C)[C@H]1C | 37 | 1.5 | 1.4 | 
15 | C/C=C/[C@H]1O[C@@](O)([C@@H](C)[C@H](O)[C@H](C)[C@H]2OC(=O)/C(OC)=C/C(C)=C/[C@@H](C)[C@@H](O)[C@@H](CC)[C@@H](O)[C@H](C)C/C(C)=C/C=C/[C@@H]2OC)C[C@@H](O[C@H]2C[C@@H](OC(C)=O)[C@H](OC(C)=O)[C@@H](C)O2)[C@@H]1C | 0.72 | 4.2 | 1.8 | 
16 | C/C=C/[C@H]1O[C@@](O)([C@@H](C)[C@H](O)[C@H](C)[C@H]2OC(=O)/C(OC)=C/C(C)=C/[C@@H](C)[C@@H](O)[C@@H](CC)[C@@H](OC(C)=O)[C@H](C)C/C(C)=C/C=C/[C@@H]2OC)C[C@@H](OC(C)=O)[C@@H]1C | 3.6 | 5.4 | 2.5 | 
17 | CO/C1=C\C(C)=C\[C@@H](C)[C@@H](O)[C@@H](C)C/C(C)=C/C=C/[C@H](OC)[C@@H]([C@@H](C)[C@@H](O)[C@H](C)[C@@]2(OC)C[C@@H](O)[C@H](C)[C@@H](C(C)C)O2)OC1=O | 12 | 2.3 | 1.2 | 
18 | C/C=C/[C@H]1O[C@@](O)([C@@H](C)[C@H](O)[C@H](C)[C@H]2OC(=O)/C(OC)=C/C(C)=C/[C@@H](C)[C@@H](O)[C@@H](C)[C@@H](O)[C@H](C)C/C(C)=C/C=C/[C@@H]2OC)C[C@@H](O[C@H]2C[C@@H](OC(C)=O)[C@H](OC(N)=O)[C@@H](C)O2)[C@@H]1C | 0.66 | 21 | 8 | 
19 | CO/C1=C\C(C)=C\[C@@H](C)[C@@H](O)[C@@H](C)C/C(C)=C/C=C/[C@H](OC)[C@@H]([C@@H](C)[C@@H](O)[C@H](C)[C@@]2(O)C[C@@H](O[C@@H]3O[C@@H](C)[C@H](O)[C@@H](O)[C@H]3OC)[C@H](C)[C@@H](C(C)C)O2)OC1=O |  |  |  | CC50 at 72 h [3]: 1.4 nM
20 | C/C=C/[C@H]1O[C@@H]([C@@H](C)[C@H](O)[C@H](C)[C@H]2OC(=O)/C(OC)=C/C(C)=C/[C@@H](C)[C@@H](O)[C@@H](CC)[C@@H](O)[C@H](C)C/C(C)=C/C=C/[C@@H]2O)C[C@@H](O)[C@@H]1C | 400 |  |  | 
21 | CC[C@H]1OC(=O)[C@H](C)[C@@H](O[C@@H]2O[C@H](C)C[C@H](N(C)C)[C@H]2O)[C@@H](C)C[C@@H](C)C(=O)/C=C/[C@H]1C | > 1000 |  |  | IC50 [2]: > 1000 nM; IC50 at 72 h [3]: > 1000 nM
22 | CCCCCCCCC(=O)O[C@@H]1C[C@](O)([C@@H](C)[C@H](O)[C@H](C)[C@H]2OC(=O)/C(OC)=C/C(C)=C/[C@@H](C)[C@@H](O)[C@@H](C)C/C(C)=C/C=C/[C@@H]2OC)O[C@H](C(C)C)[C@H]1C | 130 | 1.2 | 1.1 | 
23 | C/C=C/C=C/[C@H]1O[C@@](O)([C@@H](C)[C@H](O)[C@H](C)[C@H]2OC(=O)/C(OC)=C/C(C)=C/[C@@H](C)[C@@H](O)[C@@H](C)C/C(C)=C/C=C/[C@@H]2OC)C[C@@H](O[C@H]2C[C@@H](O)[C@H](O)[C@@H](C)O2)[C@@H]1C |  |  |  | CC50 at 72 h [3]: 1.3 nM
24 | CO/C1=C\C(C)=C\[C@@H](C)[C@@H](O)[C@@H](C)C/C(C)=C/C=C/[C@H](OC)[C@@H]([C@@H](C)[C@@H](O)[C@H](C)[C@H]2C[C@@H](O)[C@H](C)[C@@H](C(C)C)O2)OC1=O | 34 | 4.1 | 1.4 | 
25 | CNC(=O)O[C@@H](CC(C)C)c1nc([C@H]2OC(=O)/C(C)=C/C/C(C)=C/[C@@H](O)[C@@H](C)\C=C(C)/C=C(C)\C=C\[C@@H](O)[C@H](C)[C@H](OC)/C(C)=C/C=C/[C@@H]2C)cs1 [ARCHAZOLID A] |  |  |  | IC50 ([1]; cd4+ t cell): 0.47 nM
26 | COc1cc2c(O)c3c(c(-c4ccc5c(c4)OCO5)c2cc1OC)C(=O)OC3 [DIPHYLLIN] | > 1000 |  |  | IC50 [2]: > 1000 nM; IC50 at 72 h [3]: > 1000 nM
27 | CO/C1=C\C(C)=C\[C@@H](C)[C@@H](O)[C@@H](C)C/C(C)=C/C=C/[C@H](OC)[C@@H]([C@@H](C)[C@@H](O)[C@H](C)[C@H]2C=C(O)[C@H](C)[C@@H](C(C)C)O2)OC1=O | 140 | 2.6 | 1.6 | 
